Rce1 inh – yeast Ras-converting enzyme inhibition; Q03530; yeast membranes, quenched prenylated peptide cleavage fluorescence; calls only; 290,000 tested, 0.27% active;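 active means fall in fluorescence gain of 50% or more versus controls, with final raw signal at or below 3038400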;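 further: plate controls were neutral control wells for no effect and wells lacking membranes for full effect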
Target sequence (Q03530 whole entry, looked up): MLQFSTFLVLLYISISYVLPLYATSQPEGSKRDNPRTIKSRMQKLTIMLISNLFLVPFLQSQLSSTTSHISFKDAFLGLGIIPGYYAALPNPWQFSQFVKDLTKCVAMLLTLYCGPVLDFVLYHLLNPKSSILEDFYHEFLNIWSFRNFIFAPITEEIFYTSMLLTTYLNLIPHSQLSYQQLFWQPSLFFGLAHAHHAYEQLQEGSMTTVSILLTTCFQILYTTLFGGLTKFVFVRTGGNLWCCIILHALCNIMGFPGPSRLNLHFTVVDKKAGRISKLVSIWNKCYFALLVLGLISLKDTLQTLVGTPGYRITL
CAL PDZ FP-1 – inhibitors of human CAL PDZ peptide binding; Q9HD26; 300,000 tested, 0.92% active; inhibition, % at 24.9 µM; purified CAL PDZ, TMR-peptide fluorescence polarization, 1 h;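 active means mean inhibition of at least 30% with at least half of replicates also reaching 30%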;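 further: 0% = DMSO neutral control and 100% = excess unlabeled competitor peptide PRC23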
ARNT-TACC3 inh – disrupts binding between human ARNT and TACC3. Q9Y6A5. AlphaScreen His-ARNT PAS-B/GST-TACC3 binding, luminescence; TACC3 fragment carries E629A point mutation. inhibition, % at 9.99 µM. 390,000 tested, 0.66% active. AID 623870;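 active means mean inhibition of replicates at least 50% and at least half of replicates each reaching 50%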;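 further: 0% = complete ARNT plus TACC3 wells and 100% = ARNT alone without TACC3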
AI-2 QS mod – modulators of Vibrio harveyi AI-2 quorum sensing system | Vibrio harveyi JMH597 AI-2 luminescence/OD600 ratio, 9 h; hits give low values; strain lacks LuxN and CqsS sensors; 0 = neutral-control median | activity change, % at 7.5 µM | 300,000 tested, 0.4% active; in the data active means activity change below about -75%, passing the limit was not always enough;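 further: luminescence divided by OD600 gain over 9 h not by final OD600 alone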
CAL PDZ FP-2 – blocks peptide binding to human CAL PDZ domain; Q9HD26; purified CAL PDZ, TMR-peptide fluorescence polarization, 1 h; inhibition, % at 20 µM; 330,000 tested, 0.02% active; AID 504414;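 active means highest replicate inhibition of at least 40%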;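 further: plate controls were DMSO neutral control wells for no effect and unlabeled competitor peptide control wells for full effect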
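System: tagged CAL PDZ domain. Schedule: 1 h room-temperature incubation prior to read. Signal: fluorescence polarization (mP). Measure: percent inhibition from loss of millipolarization.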
The depositor's hits bear a star; i = inactive; nt = no result shown; + = active, no number. Hits are enriched below; roughly 1.7% of the tested compounds scored in any of these assays.

SMILES	Rce1 inh	CAL PDZ FP-1	ARNT-TACC3 inh	AI-2 QS mod	CAL PDZ FP-2
COC(=O)c1ccccc1NC(=O)CNc1cc(OC)c(OC)cc1C	i	0	29	17	-2
COC(=O)c1cc(NC(=S)NCc2ccc(Cl)cc2)cc(C(=O)OC)c1	i	-4	0	-40	-2
CCOC(=O)N1CCC(C(=O)NNC(=O)c2ccc(Cl)cc2Cl)CC1	i	1	1	25	0
CN(CC(O)CN1CCOCC1)S(=O)(=O)O (centres undefined)	i	-1	-5	19	0
O=C(NCc1ccncc1)C(=O)N/N=C/c1ccccn1	i	56*	9	35	-2
CNC(=O)COc1ncnc2sccc12	nt	1	-2	nt	nt
Cc1nc2ccccc2c(=O)n1/N=C/c1cc(Br)ccc1O	i	3	59*	19	-3
CCOC(=O)N/N=C(/C)c1ccc([N+](=O)[O-])o1	i	-2	2	-88*	-3
Cc1cc(C)n2c(nc3ccccc32)c1C(=O)NCc1ccccc1	+	0	-12	31	1
CCC(=O)NC[C@@H]1[C@@H](c2ccc(C3=CCCC3)cc2)[C@@H](CO)N1C(=O)C1CC1	nt	nt	3	nt	nt
CCOC(=O)c1cnc(-n2nc(C)cc2C)nc1NC	i	-4	48*	8	-2
CNS(=O)(=O)c1cn(CC(=O)NCc2cccc(OC)c2)cc1S(=O)(=O)NC	i	-3	-1	20	-1
Cc1ccc(-n2ncc(Cl)c2C(=O)NC2CC2)cc1	i	59*	2	1	-1
CC1(C2CC2)NC(=O)N(CC(=O)N2CCN(c3cccc(C(F)(F)F)c3)CC2)C1=O (centres undefined)	nt	-1	-3	nt	-1
COc1ccc(S(=O)(=O)Nc2ccc3c(c2)CC(=O)N([C@@H](C)CO)C[C@H](C)[C@@H](CN(C)S(=O)(=O)c2ccc(C)cc2)O3)cc1	nt	nt	-8	nt	nt
c1ccc(-c2cn(C[C@H]3CC[C@@H]([C@@H]4CC[C@H](Cn5cc(-c6ccccc6)nn5)O4)O3)nn2)cc1	i	-6	-9	10	-4
COc1ccc(OCC(O)CN2CCc3ccccc3C2)cc1 (centres undefined)	i	1	-5	16	-2
O=C(CSCc1ccc(Cl)cc1)Nc1ccc(O)cc1C(=O)O	i	3	46*	15	0
O=C(NC(NNc1ccc([N+](=O)[O-])cc1)(C(F)(F)F)C(F)(F)F)c1ccc(Cl)cc1	i	1	14	7	0
Cc1ccc(S(=O)(=O)N2CCCCC2)cc1NC(=O)CSc1ncn[nH]1	i	nt	-5	7	-1
O=C(COC(=O)C1CCC1)Nc1ccc(Oc2ccccc2)cc1	i	nt	-5	-7	-1
COc1cccc(C(=O)NCc2cn3ccsc3n2)c1	i	nt	2	11	0
Cc1ccccc1C(=O)c1cccn1CC(=O)NCCC1=CCCCC1	i	56*	-3	8	0
O=Nc1c(O)ccc2cc(S(=O)(=O)O)ccc12	nt	-6	18*	nt	0
CC(O)CNCCCOc1cccc(Oc2ccccc2)c1 (centres undefined)	i	111*	-1	21	134*
SMILES	Rce1 inh	CAL PDZ FP-1	ARNT-TACC3 inh	AI-2 QS mod	CAL PDZ FP-2
O=C(c1cc([N+](=O)[O-])ccc1N1CCCCC1)N1CCCC1	i	-2	-2	-10	-2
O=C1NCCCCC1NS(=O)(=O)c1ccc(F)c(F)c1 (centres undefined)	i	110*	5	6	-1
O=C(NCc1cccnc1)c1ccc(Cn2c(=S)[nH]c3ccc(Br)cc3c2=O)cc1	i	+	-6	11	23
Cc1cccc(NC(=O)c2ccc([N+](=O)[O-])o2)n1	i	8	1	-89*	-1
COCCCNC(=S)N/N=C/c1ccc(OC)c(Br)c1	i	54*	4	14	-1
CCOC(=O)c1sc2nc(C3CC3)cc(-c3ccc(F)cc3)c2c1N	+	-1	-4	30	-2
OC1(C2(O)CC(c3ccccc3)ON2)CCCCC1 (centres undefined)	i	-5	-1	0	3
COc1cccc(OC)c1C(=O)Nc1cccc(C(C)=O)c1	i	53*	-10	23	-2
Brc1ccc(CNCC2CCCO2)cc1 (centres undefined)	i	-2	-9	11	0
COc1ccccc1NC(=S)N1CCCC1	i	-1	nt	31	-3
Cn1c(=O)c2cc(S(=O)(=O)NCCC(=O)NCc3ccccc3Cl)ccc2n(C)c1=O	i	1	50*	23	0
CC(O)CNCCCOc1cccc(C(F)(F)F)c1 (centres undefined)	i	6	-3	9	0
CCN(Cc1cnn(C)c1)C(=O)C1CCC(=O)N(CCc2ccc(OC)cc2)C1 (centres undefined)	i	86*	-3	15	-1
CCCC(=O)Oc1ccc(C2NC(=O)c3ccccc3O2)cc1OC (centres undefined)	i	1	3	-11	0
N#Cc1ccc(CSc2nnc(-c3c[nH]c4ccccc34)n2-c2ccccc2)cc1	+	0	15	25	-1
Oc1c(CNc2ccccc2)cc(COCc2ccccc2)c2cccnc12	nt	-1	57*	nt	-1
O=Nc1c(O)[nH]c2ccc(Cl)c(Cl)c12	nt	-4	59*	nt	-2
CC1CC(C)CN(S(=O)(=O)N2CCCC(C(=O)NC3CCCCC3C)C2)C1 (centres undefined)	i	nt	2	26	-1
CN(C)CCOC(=O)c1sc2ccccc2c1Cl	i	84*	-4	16	0
Cc1cccc(NC(=O)CSc2cccc3cccnc23)c1C	i	-4	84*	-2	-1
C=CCNC(=O)c1c(O)c2cccc3c2n(c1=O)CCC3	i	33*	-5	6	-1
Cc1ccc(S(=O)(=O)N[C@@H]2CC[C@@H](CCNC(=O)c3ccccc3F)O[C@H]2CO)cc1	nt	nt	1	nt	nt

High-throughput results deposited in PubChem BioAssay by Broad Institute.
